Screening results as filed in PubChem BioAssay.
KDM4C inh – blocks human GASC-1 (KDM4C) demethylase activity; Q9H3R0; GST-KDM4C 2-372, H3K9me3 peptide, LANCE TR-FRET; inhibition, % at 12.5 µM; actives 0.15% (n = 96,000);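 active = mean replicate inhibition above about 25%, with at least 55% of replicates also reaching it, limit read from the data, passing the limit was not always enough; inconclusive = only one of those two conditions met; inactive = neither condition met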
Target sequence (Q9H3R0 2-372 limits assumed): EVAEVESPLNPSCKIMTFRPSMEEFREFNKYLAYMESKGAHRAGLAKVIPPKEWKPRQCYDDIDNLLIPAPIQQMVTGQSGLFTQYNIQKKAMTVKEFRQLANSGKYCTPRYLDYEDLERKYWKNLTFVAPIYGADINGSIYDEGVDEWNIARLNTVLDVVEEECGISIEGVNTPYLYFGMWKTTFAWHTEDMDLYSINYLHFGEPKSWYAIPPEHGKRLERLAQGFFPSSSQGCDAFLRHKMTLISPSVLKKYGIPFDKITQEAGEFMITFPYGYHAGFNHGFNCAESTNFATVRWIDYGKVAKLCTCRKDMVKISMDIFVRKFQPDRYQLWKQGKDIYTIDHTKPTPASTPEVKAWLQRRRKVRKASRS
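System: N-terminal GST-fused human GASC-1 (KDM4C) fragment, residues 2-372 / Amount: 10 nM GST-KDM4C in enzyme reaction / Also added: H3K9me3 peptide with Fe(II)/2OG / Times: 30 min demethylation and 1 h detection at room temperature / Signal: LANCE TR-FRET / Read-out basis: Fall in 671/618 emission ratio as inhibition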
Pf Dd2 growth – inhibitors of Plasmodium falciparum Dd2 growth; P. falciparum Dd2 growth, SYBR Green, 72 h; stronger effect = lower value; activity change, % at 10 µM; actives 2.3% (n = 94,000); AID 1159554; in the data active = activity change below about -80%; inconclusive = no clear call, values can overlap the other calls
T cruzi growth-1 – T. cruzi proliferation inhibition. T. cruzi beta-gal in NIH3T3, GalScreen luminescence, 90 h. inhibition, % at 8.34 µM. actives 5.9% (n = 77,000). AID 624255;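 active = mean inhibition above about 93%, with at least 55% of replicates each passing it, limit read from the data, passing the limit was not always enough; inconclusive = only one of those two conditions holds; inactive = neither condition holds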
IDH1 R132H inh – inhibitors of human IDH1 R132H. actives 0.18% (n = 70,000). O75874. inhibition, % at 10 µM. IDH1 R132H reductase, diaphorase/resazurin fluorescence, 60 min; in the data active = inhibition above about 34%; inconclusive = no clear call, values can overlap the other calls; inactive = below about 11%;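 note: 0% = DMSO and 100% = no enzyme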
T cruzi growth-2 – blocks T. cruzi growth in NIH3T3 host cells; shares compounds with T cruzi growth-1; T. cruzi beta-gal in NIH3T3, GalScreen luminescence, 90 h; inhibition, % at 8.35 µM; actives 72% (n = 5,600); AID 651739;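 active = mean replicate inhibition above about 95% and at least 55% of replicates individually reaching it, limit read from the data; inconclusive = only one of the two criteria is met; inactive = neither criterion is met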
T cruzi growth-3 – inhibitors of T. cruzi proliferation | AID 651740 | inhibition, % at 2.09 µM | T. cruzi beta-gal in NIH3T3, GalScreen luminescence, 90 h | actives 21% (n = 5,600) | shares compounds with T cruzi growth-1;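 active = mean inhibition above about 95%, with at least 55% of replicates also reaching it, limit read from the data; inconclusive = meets just one of the two conditions; inactive = meets neither condition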;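 note: plate controls were neutral control median for no effect and positive control median for full effect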
NIH3T3 tox – NIH/3T3 (mouse) viability loss; shares compounds with T cruzi growth-1; NIH/3T3 viability, CellTiter-Glo ATP luminescence, 90 h; cytotoxicity (signal decrease), % at 8.35 µM; actives 14% (n = 5,600);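 active = mean signal decrease across replicates above about 35% based on untreated-well scatter, with enough replicates individually passing, limit read from the data; inconclusive = no rule stated though some were filed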;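 note: 0% = median of neutral control wells and 100% = median of positive control wells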
3T3 cytotox 2 – cytotoxicity in mouse NIH/3T3 fibroblasts; shares compounds with T cruzi growth-1; NIH/3T3 viability, CellTiter-Glo ATP luminescence, 90 h; inhibition, % at 24.9 µM; actives 56% (n = 5,600);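 active = mean loss of cell viability signal at or above a set limit, and enough replicates individually reaching it; inconclusive = meets only the mean limit or only the replicate share; inactive = meets neither condition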;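 note: 0% = median of neutral control wells and 100% = median of positive control wells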
* = called active by the depositor. Only some compounds are listed: those with a hit (about 5.8% of all), similar ones and a draw of the others.

What do the screens show for `COc1cccc(-c2ccc3c(c2)O[C@@H](CN(C)C(=O)C2CCCCC2)[C@H](C)CN([C@@H](C)CO)S3(=O)=O)c1`?
KDM4C inh: -1; Pf Dd2 growth: -68; T cruzi growth-1: 112*; T cruzi growth-2: 105*; T cruzi growth-3: 74; NIH3T3 tox: 19; 3T3 cytotox 2: 90*

What do the screens show for `O=C(CCCCC(=O)N/N=C/c1ccc(Oc2ccccc2)cc1)NO`?
IDH1 R132H inh: 0

How did CN1C(=O)c2cc(NC(=O)NCc3ccccc3)ccc2OC[C@H]2O[C@@H](CC(=O)NCC3CCCCC3)CC[C@H]21 do in these assays?
KDM4C inh: -1; Pf Dd2 growth: 19; T cruzi growth-1: 54

What do the screens show for `N#C[C@@H]1[C@@H](c2ccc(-c3ccc(F)cc3)cc2)[C@H](CO)N1C(=O)Cc1ccccc1`?
KDM4C inh: -1; Pf Dd2 growth: -19; T cruzi growth-1: 62

Results for CCOC(=O)CSc1nnc(-c2ccccc2)n1-c1cccc(C)c1 ?
IDH1 R132H inh: 1

How did COc1ccc(S(=O)(=O)Nc2ccc3c(c2)C(=O)N([C@@H](C)CO)C[C@H](C)[C@H](CN(C)CC2CCCCC2)OCCCC[C@@H](C)O3)cc1 do in these assays?
KDM4C inh: 1; Pf Dd2 growth: -36; T cruzi growth-1: 38

Results for COCC(=O)N1CC[C@@H]2[C@H]1c1cc(-c3ccccc3)ccc1N(C)[C@@H]2CO ?
KDM4C inh: 2; Pf Dd2 growth: 15; T cruzi growth-1: 108*; T cruzi growth-2: 96*; T cruzi growth-3: 85; NIH3T3 tox: -9; 3T3 cytotox 2: -3

What do the screens show for `CC(C)CC#Cc1ccc2c(c1)O[C@@H](CN(C)CC1CC1)[C@@H](C)CN([C@@H](C)CO)S2(=O)=O`?
KDM4C inh: -1; Pf Dd2 growth: -50; T cruzi growth-1: 111*; IDH1 R132H inh: -1; T cruzi growth-2: 110*; T cruzi growth-3: 89; NIH3T3 tox: 21; 3T3 cytotox 2: 103*

What do the screens show for `C[C@H](CO)N1C[C@H](C)[C@H](CN(C)S(=O)(=O)c2ccc(Cl)cc2)OCCCC[C@H](C)Oc2ccc(NS(=O)(=O)c3cccs3)cc2C1=O`?
KDM4C inh: 0; T cruzi growth-1: 111*; T cruzi growth-2: 97*; T cruzi growth-3: 45; NIH3T3 tox: -24; 3T3 cytotox 2: -46

What do the screens show for `C[C@@H]1CN([C@H](C)CO)C(=O)Cc2cc(NS(=O)(=O)c3ccccc3)ccc2O[C@@H]1CN(C)C(=O)Nc1ccc(F)cc1`?
KDM4C inh: 1; Pf Dd2 growth: 6; IDH1 R132H inh: 3

What do the screens show for `C[C@@H]1CN([C@H](C)CO)C(=O)c2cc(NC(=O)Nc3ccc(C(F)(F)F)cc3)ccc2O[C@@H](C)CCCCO[C@@H]1CN(C)CC1CCCCC1`?
KDM4C inh: -4; Pf Dd2 growth: -64; T cruzi growth-1: inconclusive; IDH1 R132H inh: -3; T cruzi growth-2: inconclusive; T cruzi growth-3: 112*; NIH3T3 tox: 118*; 3T3 cytotox 2: 105*

What do the screens show for `CCCC#Cc1ccc([C@H]2[C@@H](C#N)N(C(=O)CN3CCOCC3)[C@@H]2CO)cc1`?
KDM4C inh: 1; Pf Dd2 growth: 9; T cruzi growth-1: 105*; T cruzi growth-2: 98*; T cruzi growth-3: 52; NIH3T3 tox: -12; 3T3 cytotox 2: 4

What do the screens show for `C[C@H]1CN([C@@H](C)CO)C(=O)c2cc(NC(=O)Nc3ccc(C(F)(F)F)cc3)ccc2O[C@H]1CN(C)Cc1ccc(C(=O)Nc2ccccc2N)cc1`?
KDM4C inh: 12; Pf Dd2 growth: -64; IDH1 R132H inh: 2

What do the screens show for `C[C@@H]1CN([C@H](C)CO)C(=O)c2ccccc2-c2ccccc2CO[C@H]1CN(C)S(=O)(=O)c1ccc(F)cc1`?
KDM4C inh: 1; Pf Dd2 growth: 53; T cruzi growth-1: -11

How did O=C(Nc1cccc(F)c1)N1CCCCN2[C@H](CO)[C@@H](c3ccc(-c4ccccc4F)cc3)[C@@H]2C1 do in these assays?
KDM4C inh: 0; Pf Dd2 growth: -24; T cruzi growth-1: 68

What do the screens show for `C[C@H](CO)N1C[C@H](C)[C@H](CN(C)C(=O)Nc2ccc(F)cc2)Oc2c(NC(=O)c3ccc(-c4nccs4)cc3)cccc2C1=O`?
KDM4C inh: -1

Results for Cc1ccc(S(=O)(=O)N2C[C@@H](O)COC[C@H]3O[C@@H](CC(=O)N[C@H]4CCN(Cc5ccccc5)C4)CC[C@@H]32)cc1 ?
KDM4C inh: -1; Pf Dd2 growth: -32; T cruzi growth-1: 99*; T cruzi growth-2: 106*; T cruzi growth-3: 81; NIH3T3 tox: 11; 3T3 cytotox 2: 14

Results for C[C@@H]1CCCCO[C@H](CN(C)CC2CCCCC2)[C@H](C)CN([C@@H](C)CO)C(=O)c2cc(NC(=O)Nc3ccc(F)cc3)ccc2O1 ?
KDM4C inh: 0; Pf Dd2 growth: -80; T cruzi growth-1: 120*; T cruzi growth-2: 97*; T cruzi growth-3: 114*; NIH3T3 tox: 54*; 3T3 cytotox 2: 103*

How did Cc1ccc(S(=O)(=O)N(C)C[C@H]2Oc3ccc(NC(=O)C4CCCCC4)cc3C(=O)N([C@H](C)CO)C[C@H]2C)cc1 do in these assays?
KDM4C inh: 4; Pf Dd2 growth: 5; T cruzi growth-1: -8

How did C[C@@H]1CN([C@H](C)CO)C(=O)Cc2cc(NC(=O)Nc3cccc4ccccc34)ccc2O[C@@H]1CN(C)Cc1ccc2c(c1)OCO2 do in these assays?
KDM4C inh: -2; Pf Dd2 growth: 11; T cruzi growth-1: 103*; T cruzi growth-2: 107*; T cruzi growth-3: 93; NIH3T3 tox: inconclusive; 3T3 cytotox 2: 72*

How did C[C@H](CO)N1C[C@H](C)[C@H](CN(C)C(=O)c2ccc(N3CCN(C)CC3)cc2)OCc2cn(nn2)CCCC1=O do in these assays?
KDM4C inh: 2; Pf Dd2 growth: 11; T cruzi growth-1: inconclusive; IDH1 R132H inh: 0; T cruzi growth-2: -57; T cruzi growth-3: -15; NIH3T3 tox: -16; 3T3 cytotox 2: -12
